Measured values reported in ChEMBL document CHEMBL4219101, “Discovery of 18β-glycyrrhetinic acid conjugated aminobenzothiazole derivatives as Hsp90-Cdc37 interaction disruptors that inhibit cell migration and reverse drug resistance” (Bioorg Med Chem, 2018).

Key:
MCF7 = experiment: Antiproliferative activity against human MCF7 cells after 48 hrs by MTT assay; type: functional, cell-based; settings: MCF7, 48 h
Procedure, shortened: (§1)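 Cells in log phase seeded at about 1.0 × 10^5 cells/mL in 96-well plates, left 12 h at 37 °C, 5% CO2. Compounds dissolved in DMSO, added at 2.5, 5, 10, 20 and 50 µM, 48 h exposure. Absorbance read at 570/630 nm dual wavelength. Survival expressed relative to negative control. IC50 by Bliss method (n = 5), tests done in triplicate.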

A549 = experiment: Antiproliferative activity against human A549 cells after 48 hrs by MTT assay; type: functional, cell-based; settings: A549, 48 h; procedure, shortened: as §1
HCT-116 = experiment: Antiproliferative activity against human HCT116 cells after 48 hrs by MTT assay; type: functional, cell-based; settings: HCT-116, 48 h; procedure, shortened: as §1
HepG2 = experiment: Antiproliferative activity against human HepG2 cells after 48 hrs by MTT assay; type: functional, cell-based; settings: HepG2, 48 h; procedure, shortened: as §1
[1] = Inhibition of His-tagged full-length Hsp90 (unknown origin)/GST-tagged Cdc37M (unknown origin) interaction after 1 hr by HTRF assay; set-up: species or system Homo sapiens
Procedure, shortened: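 TR-FRET in PBS containing 400 mM KF, pH 7.3. His-tagged full-length Hsp90 and GST-Cdc37M, each 250 nM final, incubated with compound for 1 h at 37 °C. Anti-GST-Cryptate and anti-6His-XL665 then added for a further 0.5 h at 37 °C. Excitation 320 nm, emission 665/620 nm, reported as ratio ×10,000. Negative and blank controls run in each assay.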

Row | Compound | IC50 (MCF7) | IC50 (A549) | IC50 (HCT-116) | IC50 (HepG2) | IC50 [1]
1 | CC1(C)[C@@H](O)CC[C@]2(C)[C@H]3C(=O)C=C4[C@@H]5C[C@@](C)(C(=O)Nc6nc7ccc(F)cc7s6)CC[C@]5(C)CC[C@@]4(C)[C@]3(C)CC[C@@H]12 | 31.1 µM | 32.2 µM | 31.5 µM | 36.4 µM | 32.3 µM
2 | CC1=C(O)C(=O)C=C2C1=CC=C1[C@@]2(C)CC[C@@]2(C)[C@@H]3C[C@](C)(C(=O)O)CC[C@]3(C)CC[C@]12C [CELASTROL] | 6.84 µM | 6.59 µM | 5.26 µM | 6.17 µM | 6.22 µM
3 | CC1(C)[C@@H](O)CC[C@]2(C)[C@H]3C(=O)C=C4[C@@H]5C[C@@](C)(C(=O)Nc6nc7c(F)cccc7s6)CC[C@]5(C)CC[C@@]4(C)[C@]3(C)CC[C@@H]12 | 41.2 µM | 36.5 µM | 42.5 µM | 45.6 µM | 45.7 µM
4 | CC(=O)O[C@H]1CC[C@]2(C)[C@H]3C(=O)C=C4[C@@H]5C[C@@](C)(C(=O)Nc6nc7c(Cl)cccc7s6)CC[C@]5(C)CC[C@@]4(C)[C@]3(C)CC[C@H]2C1(C)C | > 100 µM | > 100 µM | > 100 µM | > 100 µM | > 100 µM
5 | CCOC(=O)[C@@]1(C)CC[C@]2(C)CC[C@]3(C)C(=CC(=O)[C@@H]4[C@@]5(C)CC[C@H](OC(=O)CCC(=O)Nc6nc7ccc(C)cc7s6)C(C)(C)[C@@H]5CC[C@]43C)[C@@H]2C1 | 22.5 µM | 19.1 µM | 23.6 µM | 27.5 µM | 14.9 µM
6 | CC1(C)[C@@H](O)CC[C@]2(C)[C@H]3C(=O)C=C4[C@@H]5C[C@@](C)(C(=O)Nc6nc7ccc(Cl)cc7s6)CC[C@]5(C)CC[C@@]4(C)[C@]3(C)CC[C@@H]12 | 16.5 µM | 22.8 µM | 16.3 µM | 21.8 µM | 36.9 µM
7 | CC(=O)O[C@H]1CC[C@]2(C)[C@H]3C(=O)C=C4[C@@H]5C[C@@](C)(C(=O)Nc6nc7ccc(Cl)cc7s6)CC[C@]5(C)CC[C@@]4(C)[C@]3(C)CC[C@H]2C1(C)C | 66.7 µM | 62.6 µM | 68.5 µM | 73.1 µM | 77.6 µM
8 | CC(=O)O[C@H]1CC[C@]2(C)[C@H]3C(=O)C=C4[C@@H]5C[C@@](C)(C(=O)Nc6nc7c(C)cccc7s6)CC[C@]5(C)CC[C@@]4(C)[C@]3(C)CC[C@H]2C1(C)C | > 100 µM | > 100 µM | > 100 µM | > 100 µM | > 100 µM
9 | CC1(C)[C@@H](O)CC[C@]2(C)[C@H]3C(=O)C=C4[C@@H]5C[C@@](C)(C(=O)Nc6nc7ccc(Br)cc7s6)CC[C@]5(C)CC[C@@]4(C)[C@]3(C)CC[C@@H]12 | 33.8 µM | 33.4 µM | 37.4 µM | 39.5 µM | 41.3 µM
10 | O=c1[nH]cc(F)c(=O)[nH]1 [FLUOROURACIL] | 15.8 µM | 19.5 µM | 17.2 µM | 23.6 µM | –
11 | CCOC(=O)[C@@]1(C)CC[C@]2(C)CC[C@]3(C)C(=CC(=O)[C@@H]4[C@@]5(C)CC[C@H](OC(=O)CCC(=O)Nc6nc7c(C)cccc7s6)C(C)(C)[C@@H]5CC[C@]43C)[C@@H]2C1 | 26.5 µM | 22.8 µM | 26.3 µM | 31.8 µM | 21.9 µM
12 | CC1(C)[C@@H](O)CC[C@]2(C)[C@H]3C(=O)C=C4[C@@H]5C[C@@](C)(C(=O)Nc6nc7ccccc7s6)CC[C@]5(C)CC[C@@]4(C)[C@]3(C)CC[C@@H]12 | 71.4 µM | 75.4 µM | 80.7 µM | 88 µM | 89.5 µM
13 | CCOC(=O)[C@@]1(C)CC[C@]2(C)CC[C@]3(C)C(=CC(=O)[C@@H]4[C@@]5(C)CC[C@H](OC(=O)CCC(=O)Nc6nc7c(Br)cccc7s6)C(C)(C)[C@@H]5CC[C@]43C)[C@@H]2C1 | 24.4 µM | 20.7 µM | 26.8 µM | 29.9 µM | 15.3 µM
